According to ChEMBL document CHEMBL1240382, “Elucidation of the pharmacokinetic/pharmacodynamic determinant of colistin activity against Pseudomonas aeruginosa in murine thigh and lung infection models” (Antimicrob Agents Chemother, 2010):

Assays:
[1] = fAUC/MIC in Pseudomonas aeruginosa ATCC 27853 infected Swiss mouse lung infection model assessed as 3-log10 kill after 24 hrs; type: functional
Procedure, shortened: (§1)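 Unbound single-dose profiles superimposed to give 24-h fAUC (trapezoidal) per regimen, divided by MIC; log10 CFU per thigh or lung at 24 h fitted to inhibitory sigmoid Emax model by nonlinear least squares; fAUC/MIC for stasis (24-h count equal to treatment-start count) and 1-, 2-, 3-log10 kill derived from fitted parameters.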

[2] = fAUC/MIC in Pseudomonas aeruginosa ATCC 27853 infected Swiss mouse lung infection model assessed as induction of static antimicrobial effect after 24 hrs; type: functional; procedure, shortened: as §1
[3] = fAUC/MIC in Pseudomonas aeruginosa ATCC 27853 infected Swiss mouse thigh infection model assessed as 2-log10 kill after 24 hrs; type: functional; procedure, shortened: as §1
Pseudomonas aeruginosa [4] = test: Antimicrobial activity against Pseudomonas aeruginosa isolate 19056 infected in neutropenic Swiss mouse thigh infection model assessed as reduction in bacterial burden relative to control; type: functional, organism-based; conditions: Thigh muscle
Procedure, shortened: (§2)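 Neutropenic thigh-infected Swiss mice; colistin (sulfate) s.c. started 2 h after inoculation, 5–40 mg/kg per dose every 3, 6, 8, 12 or 24 h (5–160 mg/kg/day), two mice per regimen. Killed 24 h after treatment start; each thigh homogenized and plated on nutrient agar; log10 CFU/thigh, lower count limit 100 CFU; change versus 2 h burden.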

[5] = fAUC/MIC in Pseudomonas aeruginosa PAO1 infected Swiss mouse thigh infection model assessed as induction of static antimicrobial effect after 24 hrs; type: functional
[6] = fAUC/MIC in Pseudomonas aeruginosa ATCC 27853 infected Swiss mouse thigh infection model assessed as 1-log10 kill after 24 hrs; type: functional; procedure, shortened: as §1
[7] = fAUC/MIC in Pseudomonas aeruginosa PAO1 infected Swiss mouse lung infection model assessed as 2-log10 kill after 24 hrs; type: functional; procedure, shortened: as §1
[8] = fAUC/MIC in Pseudomonas aeruginosa PAO1 infected Swiss mouse thigh infection model assessed as 3-log10 kill after 24 hrs; type: functional
[9] = fAUC/MIC in Pseudomonas aeruginosa isolate 19056 infected Swiss mouse lung infection model assessed as 3-log10 kill after 24 hrs; type: functional
[10] = fAUC/MIC in Pseudomonas aeruginosa isolate 19056 infected Swiss mouse thigh infection model after assessed as 2-log10 kill after 24 hrs; type: functional
Pseudomonas aeruginosa [11] = test: Antimicrobial activity against Pseudomonas aeruginosa isolate 19056 in neutropenic Swiss mouse lung infection model assessed as bacterial load in mouse thigh after 2 hrs; type: functional, organism-based
Procedure, shortened: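 Lung model: neutropenic Swiss mice under isoflurane given 50 µl of ~10^8 CFU/ml early-log suspension intranasally in ~10 µl portions, then held head-up 1 min. Untreated controls killed 2 h post-inoculation; lungs homogenized in 2 ml saline, viable counts by dilution plating on nutrient agar; lower limit 220 CFU/lung.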

[12] = fAUC/MIC in Pseudomonas aeruginosa PAO1 infected Swiss mouse thigh infection model assessed as 2-log10 kill after 24 hrs; type: functional
Pseudomonas aeruginosa [13] = test: Antimicrobial activity against Pseudomonas aeruginosa isolate 19056 by broth microdilution method; type: functional, organism-based
Procedure, shortened: (§3)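 Colistin (sulfate) MIC by broth microdilution; strains stored in tryptone soy broth with 20% glycerol at −80°C and subcultured overnight on horse blood agar at 37°C before use.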

Pseudomonas aeruginosa [14] = test: Antimicrobial activity against Pseudomonas aeruginosa isolate 19056 in neutropenic Swiss mouse thigh infection model assessed as bacterial load in mouse thigh after 2 hrs; type: functional, organism-based; conditions: Thigh muscle
Procedure, shortened: (§4)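 Thigh model: female Swiss mice (22–26 g) made neutropenic with cyclophosphamide i.p. (150 mg/kg day −4, 100 mg/kg day −1). Under isoflurane, ~10^7 CFU/ml early-log suspension injected i.m. (50 µl per posterior thigh). Untreated controls killed 2 h post-inoculation; thighs homogenized in saline, filtered, serially diluted, plated on nutrient agar, counted after 24 h at 37°C; log10 CFU/thigh.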

Pseudomonas aeruginosa [15] = test: Antimicrobial activity against Pseudomonas aeruginosa isolate 19056 in neutropenic Swiss mouse thigh infection model assessed as bacterial load in mouse thigh at 40 mg/kg, sc after 24 hrs; type: functional, organism-based; parameters: dose 40 mg/kg; procedure, shortened: as §2
[16] = fAUC/MIC in Pseudomonas aeruginosa isolate 19056 infected Swiss mouse lung infection model assessed as induction of static antimicrobial effect after 24 hrs; type: functional
Pseudomonas aeruginosa [17] = test: Antimicrobial activity against Pseudomonas aeruginosa PAO1 in neutropenic Swiss mouse thigh infection model assessed as bacterial load in mouse thigh at 40 mg/kg, sc after 24 hrs; type: functional, organism-based; parameters: dose 40 mg/kg; procedure, shortened: as §2
[18] = fAUC/MIC in Pseudomonas aeruginosa PAO1 infected Swiss mouse lung infection model assessed as 1-log10 kill after 24 hrs; type: functional; procedure, shortened: as §1
Pseudomonas aeruginosa [19] = test: Antimicrobial activity against Pseudomonas aeruginosa PAO1 in neutropenic Swiss mouse lung infection model assessed as bacterial load in mouse thigh at 40 mg/kg, sc after 24 hrs; type: functional, organism-based; parameters: dose 40 mg/kg
Procedure, shortened: (§5)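 Neutropenic lung-infected Swiss mice; colistin (sulfate) s.c. from 2 h post-inoculation, 5–40 mg/kg per dose every 6, 8, 12 or 24 h. Killed 24 h after treatment start; lungs homogenized in saline and plated; log10 CFU/lung (limit 220 CFU); change versus 2 h burden.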

[20] = fAUC/MIC in Pseudomonas aeruginosa PAO1 infected Swiss mouse lung infection model assessed as induction of static antimicrobial effect after 24 hrs; type: functional; procedure, shortened: as §1
Pseudomonas aeruginosa [21] = test: Antimicrobial activity against Pseudomonas aeruginosa PAO1 infected in neutropenic Swiss mouse thigh infection model assessed as reduction in bacterial burden relative to control; type: functional, organism-based; conditions: Thigh muscle; procedure, shortened: as §2
[22] = fAUC/MIC in Pseudomonas aeruginosa PAO1 infected Swiss mouse lung infection model assessed as 3-log10 kill after 24 hrs; type: functional; procedure, shortened: as §1
[23] = fAUC/MIC in Pseudomonas aeruginosa PAO1 infected Swiss mouse thigh infection model assessed as 1-log10 kill after 24 hrs; type: functional; procedure, shortened: as §1
Pseudomonas aeruginosa [24] = test: Antimicrobial activity against Pseudomonas aeruginosa ATCC 27853 in neutropenic Swiss mouse lung infection model assessed as bacterial load in mouse thigh at 40 mg/kg, sc after 24 hrs; type: functional, organism-based; parameters: dose 40 mg/kg; procedure, shortened: as §5
[25] = fAUC/MIC in Pseudomonas aeruginosa isolate 19056 infected Swiss mouse thigh infection model after assessed as 1-log10 kill 24 hrs; type: functional
Pseudomonas aeruginosa [26] = test: Antimicrobial activity against Pseudomonas aeruginosa ATCC 27853 by broth microdilution method; type: functional, organism-based; procedure, shortened: as §3
[27] = fAUC/MIC in Pseudomonas aeruginosa isolate 19056 infected Swiss mouse thigh infection model after assessed as 3-log10 kill after 24 hrs; type: functional
[28] = fAUC/MIC in Pseudomonas aeruginosa ATCC 27853 infected Swiss mouse thigh infection model assessed as induction of static antimicrobial effect after 24 hrs; type: functional; procedure, shortened: as §1
Pseudomonas aeruginosa [29] = test: Antimicrobial activity against Pseudomonas aeruginosa PAO1 infected in neutropenic Swiss mouse lung infection model assessed as reduction in bacterial burden relative to control; type: functional, organism-based; procedure, shortened: as §5
Pseudomonas aeruginosa [30] = test: Antimicrobial activity against Pseudomonas aeruginosa ATCC 27853 in neutropenic Swiss mouse thigh infection model assessed as bacterial load in mouse thigh after 2 hrs; type: functional, organism-based; conditions: Thigh muscle; procedure, shortened: as §4
Pseudomonas aeruginosa [31] = test: Antimicrobial activity against Pseudomonas aeruginosa ATCC 27853 infected in neutropenic Swiss mouse thigh infection model assessed as reduction in bacterial burden relative to control; type: functional, organism-based; conditions: Thigh muscle; procedure, shortened: as §2
Pseudomonas aeruginosa [32] = test: Antimicrobial activity against Pseudomonas aeruginosa PAO1 in neutropenic Swiss mouse thigh infection model assessed as bacterial load in mouse thigh after 2 hrs; type: functional, organism-based; conditions: Thigh muscle; procedure, shortened: as §4
Pseudomonas aeruginosa [33] = test: Antimicrobial activity against Pseudomonas aeruginosa ATCC 27853 in neutropenic Swiss mouse thigh infection model assessed as bacterial load in mouse thigh at 40 mg/kg, sc after 24 hrs; type: functional, organism-based; parameters: dose 40 mg/kg; procedure, shortened: as §2
[34] = fAUC/MIC in Pseudomonas aeruginosa isolate 19056 infected Swiss mouse lung infection model assessed as 2-log10 kill after 24 hrs; type: functional
Pseudomonas aeruginosa [35] = test: Antimicrobial activity against Pseudomonas aeruginosa ATCC 27853 in neutropenic Swiss mouse lung infection model assessed as bacterial load in mouse thigh after 2 hrs; type: functional, organism-based; conditions: Thigh muscle
[36] = fAUC/MIC in Pseudomonas aeruginosa isolate 19056 infected Swiss mouse thigh infection model assessed as induction of static antimicrobial effect after 24 hrs; type: functional
Pseudomonas aeruginosa [37] = test: Antimicrobial activity against Pseudomonas aeruginosa isolate 19056 infected in neutropenic Swiss mouse lung infection model assessed as reduction in bacterial burden relative to control; type: functional, organism-based; procedure, shortened: as §5
[38] = fAUC/MIC in Pseudomonas aeruginosa isolate 19056 infected Swiss mouse lung infection model assessed as 1-log10 kill after 24 hrs; type: functional
[39] = fAUC/MIC in Pseudomonas aeruginosa ATCC 27853 infected Swiss mouse lung infection model assessed as 1-log10 kill after 24 hrs; type: functional; procedure, shortened: as §1
Pseudomonas aeruginosa [40] = test: Antimicrobial activity against Pseudomonas aeruginosa ATCC 27853 infected in neutropenic Swiss mouse lung infection model assessed as reduction in bacterial burden relative to control; type: functional, organism-based; procedure, shortened: as §5
Pseudomonas aeruginosa [41] = test: Antimicrobial activity against Pseudomonas aeruginosa PAO1 by broth microdilution method; type: functional, organism-based; procedure, shortened: as §3
Pseudomonas aeruginosa [42] = test: Antimicrobial activity against Pseudomonas aeruginosa PAO1 in neutropenic Swiss mouse lung infection model assessed as bacterial load in mouse thigh after 2 hrs; type: functional, organism-based; conditions: Thigh muscle
[43] = fAUC/MIC in Pseudomonas aeruginosa ATCC 27853 infected Swiss mouse thigh infection model assessed as 3-log10 kill after 24 hrs; type: functional; procedure, shortened: as §1
[44] = fAUC/MIC in Pseudomonas aeruginosa ATCC 27853 infected Swiss mouse lung infection model assessed as 2-log10 kill after 24 hrs; type: functional; procedure, shortened: as §1

fAUC/MIC [2]: 6.43
fAUC/MIC [5]: 14.4
MIC (Pseudomonas aeruginosa [13]): 0.5 µg/mL
fAUC/MIC [16]: 4.07
fAUC/MIC [20]: 5.42
MIC (Pseudomonas aeruginosa [26]): 1 µg/mL
fAUC/MIC [28]: 17.3
fAUC/MIC [36]: 8.34
MIC (Pseudomonas aeruginosa [41]): 1 µg/mL
Sequence: COLISTIMETHATE SODIUM
fAUC/MIC [1]: 105
fAUC/MIC [3]: 31.2
Emax (log10 CFU/organ) (Pseudomonas aeruginosa [4]): 6.23
fAUC/MIC [6]: 22.7
fAUC/MIC [7]: 45.9
fAUC/MIC [8]: 66.7
fAUC/MIC [9]: 141
fAUC/MIC [10]: 27.6
log10cfu (Pseudomonas aeruginosa [11]): 6.43
fAUC/MIC [12]: 36.1
log10cfu (Pseudomonas aeruginosa [14]): 6.26
log10cfu (Pseudomonas aeruginosa [15]): 3.69
log10cfu (Pseudomonas aeruginosa [17]): 4.01
fAUC/MIC [18]: 16.7
log10cfu (Pseudomonas aeruginosa [19]): 3.09
Emax (log10 CFU/organ) (Pseudomonas aeruginosa [21]): 5.97
fAUC/MIC [22]: 135
fAUC/MIC [23]: 22.8
log10cfu (Pseudomonas aeruginosa [24]): 3.58
fAUC/MIC [25]: 15.6
fAUC/MIC [27]: 53.3
Emax (log10 CFU/organ) (Pseudomonas aeruginosa [29]): 7.36
log10cfu (Pseudomonas aeruginosa [30]): 6.14
Emax (log10 CFU/organ) (Pseudomonas aeruginosa [31]): 6.29
log10cfu (Pseudomonas aeruginosa [32]): 6.35
log10cfu (Pseudomonas aeruginosa [33]): 3.17
fAUC/MIC [34]: 36.9
log10cfu (Pseudomonas aeruginosa [35]): 6.64
Emax (log10 CFU/organ) (Pseudomonas aeruginosa [37]): 6.86
fAUC/MIC [38]: 12.2
fAUC/MIC [39]: 15.6
Emax (log10 CFU/organ) (Pseudomonas aeruginosa [40]): 7.58
log10cfu (Pseudomonas aeruginosa [42]): 6.92
fAUC/MIC [43]: 55.1
fAUC/MIC [44]: 37.9
